An excerpt weighted towards active compounds, which were near 2.3% of everything screened.
TRPC6 inh – blocks the mouse TRPC6 cation channel | actives 1.1% (n = 310,000) | HEK293-TRPC6, membrane potential dye, ACh-evoked depolarization; stronger effect = lower value | B-score at 10 µM;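 active = B-score under library mean minus 3 SD, initial fluorescence not abnormally high, positive integrated signal ratio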;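 note: B-score derived from integrated fluorescence ratio over the kinetic read; more negative B-score means stronger inhibition of depolarization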
Target sequence (Q61143 whole entry, looked up): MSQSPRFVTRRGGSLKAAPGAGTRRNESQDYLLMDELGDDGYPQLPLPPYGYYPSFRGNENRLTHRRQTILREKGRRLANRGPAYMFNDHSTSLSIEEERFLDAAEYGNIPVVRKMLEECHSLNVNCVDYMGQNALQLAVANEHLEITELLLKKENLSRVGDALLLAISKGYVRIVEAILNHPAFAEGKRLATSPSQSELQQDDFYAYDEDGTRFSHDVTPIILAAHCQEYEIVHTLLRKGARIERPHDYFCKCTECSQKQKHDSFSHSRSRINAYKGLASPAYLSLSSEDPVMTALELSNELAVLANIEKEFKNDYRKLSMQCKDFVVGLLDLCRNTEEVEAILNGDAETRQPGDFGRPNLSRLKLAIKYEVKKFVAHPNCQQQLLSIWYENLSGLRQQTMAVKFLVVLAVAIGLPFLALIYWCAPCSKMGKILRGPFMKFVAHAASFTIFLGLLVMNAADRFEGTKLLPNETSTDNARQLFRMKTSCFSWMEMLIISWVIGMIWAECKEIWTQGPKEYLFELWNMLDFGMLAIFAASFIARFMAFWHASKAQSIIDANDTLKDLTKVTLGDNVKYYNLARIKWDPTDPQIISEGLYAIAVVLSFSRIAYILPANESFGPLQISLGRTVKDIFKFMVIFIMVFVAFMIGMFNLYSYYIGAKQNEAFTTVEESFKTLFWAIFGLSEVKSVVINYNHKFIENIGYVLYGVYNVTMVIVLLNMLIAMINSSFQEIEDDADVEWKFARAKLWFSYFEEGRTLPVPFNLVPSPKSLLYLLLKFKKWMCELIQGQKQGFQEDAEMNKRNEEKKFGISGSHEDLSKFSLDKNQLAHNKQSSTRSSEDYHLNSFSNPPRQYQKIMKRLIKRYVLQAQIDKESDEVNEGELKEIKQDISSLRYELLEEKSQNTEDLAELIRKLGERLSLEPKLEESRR
TRPC4 act – activators of mouse TRPC4 channel | B-score at 10 µM | HEK293 TRPC4beta/mu-opioid, Fluo4 calcium fluorescence; stronger effect = higher value | Q9QUQ5 | AID 2237 | actives 0.49% (n = 310,000);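 active = B-score above 5 SD of library B-scores, and initial fluorescence ratio not above library mean plus 5 SD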;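 note: positive B-score marks a calcium rise read as TRPC4 activation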
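Assay system: HEK293 stable line with TRPC4beta plus mu-opioid receptor; schedule: 45 min room-temperature Fluo4 loading, 110 s read; technique: kinetic Fluo4 calcium fluorescence; evaluation: integrated baseline-normalised fluorescence ratio, converted to per-well B score; controls: buffer (low) and maximal DAMGO (high)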
TRPC6 activator – activators of mouse TRPC6 channel | HEK293-TRPC6 membrane potential dye fluorescence; stronger effect = higher value | B-score at 10 µM | actives 0.13% (n = 310,000);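 active = B-score of the integrated fluorescence ratio above library mean plus 3 SD, and starting fluorescence ratio within library mean plus 5 SD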;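 note: higher score means more depolarization so channel activation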
TRPC4 block – blocks the mouse TRPC4 cation channel; actives 0.39% (n = 300,000); Q9QUQ5; HEK293 TRPC4beta/mu-opioid, DAMGO-evoked Fluo4 calcium flux; stronger effect = lower value; AID 2247; B-score at 10 µM;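 active = B-score over 3 SD under the library average, no early fluorescence shift, positive overall ratio signal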
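test system = HEK293 cells with stable TRPC4beta plus mu-opioid receptor expression | detection = Fluo4 Ca2+ flux fluorescence | read-out = integrated fluorescence ratio relative to baseline, converted to per-well B score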
TRPC4 PAM – allosterically enhances the mouse TRPC4 cation channel; actives 0.42% (n = 310,000); Q9QUQ5; HEK293 TRPC4beta/mu-opioid, DAMGO EC20, Fluo-4 Ca2+ flux; stronger effect = higher value; AID 2227; B-score at 10 µM;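 active = B-score of calcium response area above 5 SD of library B-scores, with initial fluorescence ratio within 5 SD of library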;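 note: B-score of integrated fluorescence ratio over time as area under calcium response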
TRPC4 spec 2 – mouse TRPC4 off-target activity of TRPC6 inhibitors, second screen; shares compounds with TRPC6 inh; actives 42% (n = 920); HEK293 TRPC4/MOR, membrane potential dye fluorescence; channel activated by saturating DAMGO dose; inhibition, % at 10 µM;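 active = compounds whose fluorescence signal differed from control wells by over 3 SD, either direction, in both duplicate plates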
TRPC4 spec – mouse TRPC4 off-target activity of TRPC6 inhibitors | shares compounds with TRPC6 inh | HEK293 TRPC4/mu-opioid, membrane potential fluorescence | activity change, negative = inhibition, % at 10 µM | actives 61% (n = 920) | AID 2777;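 active = rise or fall in signal beyond 3 SD of buffer-only wells in both replicate plates, either sign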;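 note: integrated kinetic ratio of fluorescence range over baseline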
HEK293 MPD ctr 2-1 – parental HEK293 nonspecific activity of TRPC6 inhibitors, second screen; shares compounds with TRPC6 inh; parental HEK293 membrane potential dye fluorescence; maximal acetylcholine challenge after compound addition; signal change vs control, % at 10 µM; actives 31% (n = 920); AID 2779;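 active = membrane potential signal moving either way by over 3 SD of the maximum-effect control, in both duplicate plates, meaning non-specific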
HEK293 MPD ctr-1 – checks TRPC6 inhibitor effects in parental HEK293 cells. shares compounds with TRPC6 inh. parental HEK293 membrane potential dye fluorescence. membrane potential signal change, % at 10 µM. actives 60% (n = 920);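 active = membrane potential signal shifting up or down by more than 3 SD of buffer-only wells, on both duplicate plates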
HEK293 MPD ctr-2 – checks TRPC6 modulator effects in parental HEK293 cells | shares compounds with TRPC6 inh | membrane potential dye fluorescence | membrane potential signal change, % at 10 µM | actives 51% (n = 2,400);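 active = membrane potential signal moves up or down beyond 5 SD from buffer-only wells, on both duplicate plates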
HEK293 MPD ctr 2-2 – parental HEK293 nonspecific activity of TRPC6 modulators, second screen. shares compounds with TRPC6 inh. membrane potential dye fluorescence; after compound, maximal acetylcholine stimulation. inhibition, % at 10 µM. actives 14% (n = 2,400). AID 488926;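 active = membrane potential signal drops by more than 5 SD from the mean control signal, in both duplicate plates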;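 note: plate controls were acetylcholine ECmax control wells for no effect and buffer only wells for full effect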
TRPC4/MOR mod – tests whether TRPC6 modulators also affect mouse TRPC4; shares compounds with TRPC6 inh; actives 69% (n = 2,400); percent change from control (negative = decrease, positive = increase), % at 10 µM; HEK293 TRPC4/mu-opioid, membrane potential fluorescence;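 active = membrane potential signal moved up or down beyond 5 SD of buffer control wells, in both duplicate plates, actives on both sides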;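 note: plate controls were assay buffer wells for no effect and DAMGO maximal-effect wells for full effect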
TRPC4 ctr inh 2 – second selectivity test of TRPC6 modulators against mouse TRPC4 | inhibition, % at 10 µM | actives 55% (n = 2,400) | HEK293 TRPC4/mu-opioid, membrane potential dye fluorescence; stimulated with maximal-effect DAMGO | shares compounds with TRPC6 inh | AID 488928;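 active = drop in membrane potential signal beyond 5 SD of the control wells in both duplicate plates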;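 note: TRPC4 counter screen for TRPC6 hits run under conditions tuned for TRPC6 not TRPC4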
TRPC6 block conf – confirmation of mouse TRPC6 inhibitors; shares compounds with TRPC6 inh; HEK293-TRPC6, membrane potential dye, ACh-evoked depolarization; inhibition, % at 10 µM; actives 43% (n = 3,300);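 active = fluorescence ratio falls more than 5 SD below the full-stimulation control mean, in both duplicate runs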;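 note: integrated fluorescence ratio of peak minus minimum over baseline after agonist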
TRPC6 act conf – confirmation of mouse TRPC6 activators | shares compounds with TRPC6 inh | HEK293-TRPC6 membrane potential dye fluorescence, FDSS | activation, % at 10 µM | actives 11% (n = 2,800);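 active = ratio signal rise beyond 5 SD above unstimulated control wells' mean, seen in both duplicate runs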;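 note: plate controls were buffer EC0 wells for no effect and acetylcholine ECmax response for full effect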
* hit, by the source's call; i = inactive; / = no result shown.

SMILES	TRPC6 inh	TRPC4 act	TRPC6 activator	TRPC4 block	TRPC4 PAM	HEK293 MPD ctr-2	HEK293 MPD ctr 2-2	TRPC4/MOR mod	TRPC4 ctr inh 2	TRPC6 block conf	TRPC6 act conf	others
CC(=O)Nc1ccc2c(c1)ncn2-c1ccc(C)cc1	-5.5*	i	i	i	i	i	i	i	i	i	i
CCOc1ccc2[nH]c3c(N4CCc5ccccc5C4)ncnc3c2c1	-6.5*	i	i	i	i	i	i	i	52%*	i	i
CCCC(=O)Nc1cccc2c1CCCC2	i	i	i	i	i	/	/	/	/	/	/
CN1CCN(C(=O)c2ccc(COc3cc(Cl)ccc3Cl)o2)CC1	-5.7*	i	i	i	i	127%*	i	22%*	i	i	/
O=C(Nc1ccccc1C(=O)O)c1ccc(NC(=O)c2ccc(Br)o2)cc1	i	i	17*	i	i	190%*	i	27%*	i	i	94%*
CC(C)c1ccc(C2c3[nH]c4ccccc4c3C[C@H]3C(=O)N(c4ccccc4C(=O)N4CCC(C(=O)O)CC4)C(=O)N23)cc1 (stereo partly specified)	i	i	i	i	i	/	/	/	/	/	/
CCOC(=O)C1(CCOc2ccccc2)CCN(Cc2ccc(OCC)c(CO)c2)CC1	i	i	i	i	i	/	/	/	/	/	/
CCCn1c(SCC(=O)Nc2cc(Cl)ccc2Cl)n[nH]c1=O	i	i	i	i	i	/	/	/	/	/	/
COc1ccc(/C=C/c2cc(C(F)(F)F)[nH]c(=O)n2)cc1OC	-5.9*	i	i	i	i	-180%*	i	-34%*	i	i	i
COc1ccc(-c2csc(NC(=O)c3ccccc3NS(=O)(=O)c3ccc(F)c(F)c3)n2)cc1	-5.3*	i	i	i	i	i	i	-15%*	56%*	64%*	i
O=C(COc1ccccc1Cl)NNC(=O)c1ccc2nc[nH]c2c1	i	i	i	i	i	/	/	/	/	/	/
Cc1ccccc1C(=O)N1CCC(C(=O)Nc2ccccn2)CC1	i	i	i	i	i	/	/	/	/	/	/
CCOC(=O)c1cc2c(=O)n3ccccc3nc2n(C(C)C)c1=NC(=O)c1ccco1	i	i	i	i	i	/	/	/	/	/	/
COc1cccc(C(=O)Nc2cc([N+](=O)[O-])ccc2N2CCN(C)CC2)c1	-11*	i	i	i	i	-372%*	i	-61%*	56%*	50%*	i
O=C(NCC1CCCO1)[C@@H]1CSC2c3ccccc3C(=O)N21 (stereo partly specified)	-5.4*	i	i	i	i	i	i	i	i	i	i
Cc1cc(C(C)(C)C)cc(C)c1C[n+]1ccc2ccccc2c1	i	i	i	i	i	/	/	/	/	/	/
Cc1nnsc1C(=O)N1CCCC(Nc2ccc(F)c(F)c2)C1 (stereo unspecified)	i	i	i	i	i	/	/	/	/	/	/
O=C(NCCNC(=O)c1cccc(O)c1)c1cccc(O)c1	i	i	i	i	i	/	/	/	/	/	/
CCC(C)N1CCC(Oc2ccc(C(=O)NCc3ccccn3)cc2)CC1 (stereo unspecified)	i	i	i	i	i	/	/	/	/	/	/
COc1cc(CN(C2CCCCC2C)S(=O)(=O)c2ccc(S(=O)(=O)NC3CC3)cc2)cc(OC)c1OC (stereo unspecified)	i	i	i	i	i	/	/	/	/	/	/
Cc1ccc(C(=O)NNC(=O)c2ccco2)cc1	i	i	i	i	i	/	/	/	/	/	/
COC(=O)c1cc(S(=O)(=O)N2CCCCC2)c[nH]1	i	i	i	i	i	/	/	/	/	/	/
CN(C)CCC(=O)N1c2ccccc2Sc2ccc(C(F)(F)F)cc21	-6.3*	i	i	i	i	88%*	92%*	14%*	38%*	89%*	/
CCN(CC)S(=O)(=O)c1ccc(Cl)c(C(=O)Nc2nnc(C)s2)c1	i	i	i	i	i	/	/	/	/	/	/
Cc1cc(C)nc(/N=C(\N)Nc2ccc(CC(=O)OC(C)C)cc2)n1	i	i	i	i	i	/	/	/	/	/	/
O=C(N/N=C\c1ccc(Br)o1)C1COc2ccccc2O1 (stereo unspecified)	i	i	i	i	i	/	/	/	/	/	/
Cc1nnc(SCCn2c(N3CCN(C)CC3)nc3c2c(=O)[nH]c(=O)n3C)s1	-10*	i	i	i	i	/	/	/	/	69%*	i	TRPC4 spec 2=74%*;TRPC4 spec=-36%*;HEK293 MPD ctr 2-1=i;HEK293 MPD ctr-1=-592%*
Cc1ccc2nc(N(CCCN(C)C)C(=O)c3ccco3)sc2c1	-7.1*	i	i	i	i	/	/	/	/	78%*	i	TRPC4 spec 2=34%*;TRPC4 spec=-20%*;HEK293 MPD ctr 2-1=i;HEK293 MPD ctr-1=-146%*
Cc1ccc(S(=O)(=O)NCCNc2ccc([N+](=O)[O-])cc2)cc1	-5.6*	i	i	i	i	i	i	-14%*	i	i	i
